From ChEMBL document CHEMBL4414584, “Targeting of Fumarate Hydratase from Mycobacterium tuberculosis Using Allosteric Inhibitors with a Dimeric-Binding Mode” (J Med Chem, 2019)
Values after ≈ are worked out from the molar mass of the structure shown. Active and inactive are the calls of the source. The calls are words filed in the database; no cut-off is given here.

What was measured:
[1] = system: Mycobacterium tuberculosis; experiment: Inhibition of Mycobacterium tuberculosis fumarate hydratase expressed in Escherichia coli BL21(DE3) at 50 uM using fumaric acid as substrate preincubated for 5 mins followed by substrate addition incubated for 2 mins and measured at 24 secs interval for 10 mins by spectrometric method relative to control
Outline: (§1)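 Coupled assay: Mtb fumarase (33.3 nM) with citrate synthase, malate dehydrogenase, acetyl-CoA (267 µM) and NAD+ (200 µM) in 250 mM Tris pH 8.0, 5 mM MgCl2. Ligand in DMSO pre-equilibrated 5 min at 25 °C, then fumaric acid added. A340 read every 24 s over 10 min. Slope corrected by no-substrate control and normalised to uninhibited control.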

[2] = system: Mycobacterium tuberculosis; experiment: Inhibition of Mycobacterium tuberculosis fumarate hydratase expressed in Escherichia coli BL21(DE3) at 100 to […] using fumaric acid as substrate preincubated for 5 mins followed by substrate addition incubated for 2 mins and measured at 24 secs interval for 10 mins by spectrometric method; outline: as §1
[3] = system: Mycobacterium tuberculosis; experiment: Binding affinity to Mycobacterium tuberculosis fumarate hydratase expressed in Escherichia coli BL21(DE3) assessed as change in melting temperature at 5 mM by Sypro orange dye based differential scanning fluorimetry
[4] = system: Mycobacterium tuberculosis; experiment: Antimycobacterial activity against Mycobacterium tuberculosis H37Rv assessed as reduction in bacterial growth incubated for 2 weeks in 7H9/DPPC media by 2-fold serial dilution method; format: functional; settings: for MIC: 336 h
Outline: (§2)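 H37Rv grown in the test medium to OD 0.2–0.4, diluted to OD 0.0002 and added 1:1 to a two-fold serial dilution series of compound. Plates incubated 37 °C for two weeks, then MIC determined.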

[5] = Inhibition of Mycobacterium tuberculosis fumarate hydratase expressed in Escherichia coli BL21(DE3) using fumaric acid as substrate preincubated for 5 mins followed by substrate addition incubated for 2 mins and measured at 24 secs interval for 10 mins by spectrometric method; outline: as §1
[6] = system: Mycobacterium tuberculosis; experiment: Antimycobacterial activity against Mycobacterium tuberculosis H37Rv assessed as reduction in bacterial growth incubated for 2 weeks in GAST-Fe media by 2-fold serial dilution method; format: functional; settings: for MIC: 336 h; outline: as §2
[7] = system: Mycobacterium tuberculosis; experiment: Antimycobacterial activity against Mycobacterium tuberculosis H37Rv assessed as reduction in bacterial growth incubated for 2 week in 7H9/ADC media by 2-fold serial dilution method; format: functional; settings: for MIC: 336 h; outline: as §2
[8] = system: Mycobacterium tuberculosis; experiment: Antimycobacterial activity against Mycobacterium tuberculosis H37Rv assessed as reduction in bacterial growth incubated for 2 weeks in 7H9/glucose media by 2-fold serial dilution method; format: functional; settings: for MIC: 336 h; outline: as §2
[9] = system: Mycobacterium tuberculosis; experiment: Binding affinity to Mycobacterium tuberculosis fumarate hydratase expressed in Escherichia coli BL21(DE3) assessed as change in melting temperature at 0.625 mM by Sypro orange dye based differential scanning fluorimetry
[10] = system: Mycobacterium tuberculosis; experiment: Antimycobacterial activity against Mycobacterium tuberculosis H37Rv assessed as growth inhibition at 250 uM supplemented with fresh medium containing compound for every 3 days for 7 days relative to control; format: functional
[11] = Inhibition of N-terminal His6-tagged Mycobacterium tuberculosis fumarate hydratase expressed in Escherichia coli BL21(DE3) using fumaric acid as substrate preincubated for 10 mins followed by substrate addition and measured immediately by fluorescence-based HTS assay

SMILES | inhibition [1] [%] | Activity [4] | IC50 [5] [µM] | Activity [6] | Activity [7] | Activity [8] | further results
COc1ccc(S(=O)(=O)N2CC3CC(C2)c2ccccc23)cc1NC(=O)Cc1n[nH]c(=O)c2ccccc12 | 44 | – | – | – | – | – | –
Cc1ccc(S(=O)(=O)N2CCCCCC2)cc1NC(=O)Cc1n[nH]c(=O)c2ccccc12 | < 10 | – | – | – | – | – | –
Nc1cc(S(=O)(=O)N2CCCCCC2)ccc1O | – | – | – | – | – | – | inhibition [2]: inactive; ΔTm [3]: -1.6 °C
COc1ccccc1NC(=O)Cc1n[nH]c(=O)c2ccccc12 | – | – | – | – | – | – | inhibition [2]: inactive; ΔTm [3]: -0.4 °C
O=C(Cc1nnc(O)c2ccccc12)Nc1cccc(S(=O)(=O)N2CCCCCC2)c1 | 16 | – | – | – | – | – | –
COc1ccc(S(=O)(=O)N2CCc3ccccc3CC2)cc1NC(=O)Cc1n[nH]c(=O)c2ccccc12 | – | inactive | 0.67 | inactive | inactive | inactive | –
COc1ccc(S(=O)(=O)N2CCCCCC2)cc1N | – | – | – | – | – | – | inhibition [2]: inactive; ΔTm [3]: -0.7 °C
COc1ccc(S(=O)(=O)N2CCN(C)CC2)cc1NC(=O)Cc1n[nH]c(=O)c2ccccc12 | – | inactive | 38 | inactive | inactive | inactive | –
COc1ccc(S(=O)(=O)N2CCCCCC2)cc1 | – | – | – | – | – | – | inhibition [2]: inactive; ΔTm [3]: 0.1 °C
COc1ccc(S(=O)(=O)N2CCCCCC2)cc1NC(=O)Cc1nnc(O)c2ccccc12 | > 90 | – | 2 | – | – | – | MIC [4]: > 100 µM; ΔTm [9]: 3.9 °C; growth inhibition (GI) [10]: 65%; IC50 [11]: 2.5 µM; MIC [6]: > 100 µM; MIC [7]: > 100 µM; MIC [8]: > 100 µM
COc1ccc(C(=O)N2CCCCCC2)cc1NC(=O)Cc1n[nH]c(=O)c2ccccc12 | 14 | – | – | – | – | – | –
COc1ccc(S(=O)(=O)N2CCc3cc(OC)c(OC)cc3C2)cc1NC(=O)Cc1n[nH]c(=O)c2ccccc12 | – | inactive | 3.4 | inactive | inactive | inactive | –
COc1ccc(S(=O)(=O)N2CCCCCC2)cc1NC(=O)Cc1c[nH]c2ccccc12 | 27 | – | – | – | – | – | MIC [4]: 9.4 µM (≈ 4.15 µg/mL); MIC [6]: > 100 µM; MIC [7]: > 100 µM; MIC [8]: 100 µM (≈ 44.2 µg/mL)
COc1ccc(S(=O)(=O)N2CCCCCC2)cc1NC(=O)Cc1ccncc1 | < 10 | inactive | – | inactive | inactive | inactive | –
COc1ccc(S(=O)(=O)N2CCCCCC2)cc1NC(=O)Cn1cnc2ccccc21 | < 10 | – | – | – | – | – | –
CNS(=O)(=O)c1ccc(OC)c(NC(=O)Cc2n[nH]c(=O)c3ccccc23)c1 | – | – | 57 | – | – | – | –
COc1ccc(S(=O)(=O)N2CCCCCC2)cc1NC(=O)Cc1coc2ccccc12 | < 10 | – | – | – | – | – | MIC [4]: 6.3 µM (≈ 2.79 µg/mL); MIC [6]: > 100 µM; MIC [7]: > 100 µM; MIC [8]: 9.4 µM (≈ 4.16 µg/mL)
COc1ccc(S(=O)(=O)N2CCc3ccccc3C2)cc1NC(=O)Cc1n[nH]c(=O)c2ccccc12 | – | inactive | 2.2 | inactive | inactive | inactive | –
COc1ccc(S(=O)(=O)N2CCSCC2)cc1NC(=O)Cc1n[nH]c(=O)c2ccccc12 | – | inactive | 4.7 | inactive | inactive | inactive | –

SMILES | inhibition [1] [%] | Activity [4] | IC50 [5] [µM] | Activity [6] | Activity [7] | Activity [8] | further results
COc1ccc(S(=O)(=O)N2CCCCCC2)cc1NC(=O)Cc1cccc2ccccc12 | 21 | inactive | – | inactive | inactive | inactive | –
COc1ccc(S(=O)(=O)N2CCCCC2)cc1NC(=O)Cc1n[nH]c(=O)c2ccccc12 | – | inactive | 4.4 | inactive | inactive | inactive | –
COc1ccc(S(=O)(=O)N2CCCCCC2)cc1NC(C)=O | – | – | – | – | – | – | inhibition [2]: inactive; ΔTm [3]: -0.6 °C
COc1ccc2[nH]cc(CC(=O)Nc3cc(S(=O)(=O)N4CCCCCC4)ccc3OC)c2c1 | 38 | – | – | – | – | – | MIC [4]: 12.5 µM (≈ 5.89 µg/mL); MIC [6]: > 100 µM; MIC [7]: > 100 µM; MIC [8]: > 100 µM
CNS(=O)(=O)c1ccc(OC)c(NC(C)=O)c1 | – | – | – | – | – | – | inhibition [2]: inactive; ΔTm [3]: -0.4 °C
CCOC(=O)Cc1nnc(O)c2ccccc12 | – | – | – | – | – | – | inhibition [2]: inactive; ΔTm [3]: -0.6 °C
COc1ccc(S(=O)(=O)NCc2ccccc2)cc1NC(=O)Cc1n[nH]c(=O)c2ccccc12 | 53 | – | – | – | – | – | –
COc1ccc(S(=O)(=O)Nc2ccccc2)cc1NC(=O)Cc1n[nH]c(=O)c2ccccc12 | – | inactive | 17 | inactive | inactive | inactive | –
CC(=O)Nc1cccc(S(=O)(=O)N2CCCCCC2)c1 | – | – | – | – | – | – | inhibition [2]: inactive; ΔTm [3]: -0.4 °C
COc1ccc(S(=O)(=O)N2CCCCCC2)cc1NC(=O)Cc1noc2ccccc12 | < 10 | – | – | – | – | – | –
COc1ccc(S(=O)(=O)N2CCCCCCC2)cc1NC(=O)Cc1n[nH]c(=O)c2ccccc12 | – | – | 4 | – | – | – | MIC [4]: 19 µM (≈ 9.21 µg/mL); MIC [6]: > 100 µM; MIC [7]: > 100 µM; MIC [8]: 25 µM (≈ 12.1 µg/mL)
COc1ccc(S(=O)(=O)N2CCS(=O)(=O)CC2)cc1NC(=O)Cc1n[nH]c(=O)c2ccccc12 | – | inactive | 13 | inactive | inactive | inactive | –
O=C(O)Cc1nnc(O)c2ccccc12 | – | – | – | – | – | – | inhibition [2]: inactive; ΔTm [3]: -0.4 °C
COc1ccc(S(=O)(=O)N2CCCCCC2)cc1NC(=O)Cc1ccnc2ccccc12 | 86 | inactive | 4.1 | inactive | inactive | inactive | –
COc1ccc(S(=O)(=O)N2CCOCC2)cc1NC(=O)Cc1n[nH]c(=O)c2ccccc12 | – | inactive | 12 | inactive | inactive | inactive | –
COc1ccc2c(c1)CCN(S(=O)(=O)c1ccc(OC)c(NC(=O)Cc3n[nH]c(=O)c4ccccc34)c1)CC2 | – | inactive | 0.67 | inactive | inactive | inactive | –
COc1ccc(S(=O)(=O)N2CCCCCC2)cc1NC(=O)CCc1c[nH]c2ccccc12 | 12 | – | – | – | – | – | MIC [4]: 9.4 µM (≈ 4.28 µg/mL); MIC [6]: > 100 µM; MIC [7]: > 100 µM; MIC [8]: 25 µM (≈ 11.4 µg/mL)
Nc1cccc(S(=O)(=O)N2CCCCCC2)c1 | – | – | – | – | – | – | inhibition [2]: inactive; ΔTm [3]: -1.2 °C
